Measurements pooled from the literature.
Protocols differ between the studies behind these lines.
Target: RAC-beta serine/threonine-protein kinase (AKT2, Homo sapiens, UniProt P31751)

The remaining signal of `Nc1nc(Nc2ccc(S(N)(=O)=O)cc2)nn1C(=O)c1c(F)cccc1F` is reported as 107% (cell-free assay; 0.5 µM).
`Cc1cc(NC(=O)c2cccc3cc(-c4cccc5[nH]nc(N)c45)ccc23)ccc1F` has an activity vs control of 123% (enzyme activity, inhibitor; 0.1 µM).
`O=C(NCc1ncc(C(F)(F)F)cc1Cl)c1ccc2c(c1)C1(CCS(=O)(=O)CC1)[C@H](C1CC1)N2S(=O)(=O)c1ccc(F)cc1` gave a remaining binding of 100% (cell-free assay, competition with immobilised ligand; 1 µM).
`Nc1ncnc2occ(-c3ccc(NC(=O)Nc4cc(C(F)(F)F)ccc4F)cc3)c12` gave a remaining signal of 95% (cell-free assay, inhibitor; 20 µM).
For `COc1cc(Nc2cnc(C#N)c(O[C@H](C)CN(C)C)n2)ncc1-c1cnn(C)c1`, the remaining activity was 67% (enzyme activity, inhibitor, radiometric; 10 µM).
With `COc1cc(/C=C/C(=O)CC(=O)/C=C/c2ccc(O)c(OC)c2)ccc1O` the activity vs control was 70% (enzyme activity, inhibitor; 1 µM).
For `CN(c1ncccc1CNc1nc(Nc2ccc3c(c2)CC(=O)N3)ncc1C(F)(F)F)S(C)(=O)=O`, the inhibition was 1.6% (enzyme activity, inhibitor; 1 µM).
`CC(=O)N1CCC(c2ccc(C(=O)NC3=NCCN3)cc2C(F)(F)F)CC1` gave a remaining binding of 91% (cell-free assay, competition with immobilised ligand; 1 µM).
The inhibition of `COc1cc2ncnc(Nc3ccc(Oc4ccccc4)cc3C)c2cc1OC` is reported as 7% (enzyme activity, inhibitor; 1 µM).
With `FC(F)c1nc2ccccc2n1-c1nc(N2CCOCC2)nc(N2CCOCC2)n1` the remaining activity was 84% (enzyme activity, inhibitor; 10 µM).
With `COc1cc(F)ccc1-c1ncnc(Nc2cccc(C[S@](C)(=N)=O)c2)n1` the activity vs control was 112% (enzyme activity, inhibitor; 10 µM).
For `CC(C)(C)C(=O)c1sc(NC2CCCCC2)nc1N`, the remaining activity was 83% (enzyme activity, inhibitor; 10 µM).
The remaining activity of `Cc1ccc(Nc2nccc(N(C)c3ccc4c(C)n(C)nc4c3)n2)cc1S(N)(=O)=O` is reported as 107% (enzyme activity, inhibitor; 0.5 µM).
`CC(C)c1ccc(NC(=O)c2cccs2)c(-c2nc3ccccc3[nH]c2=O)c1` has an activity vs control of 102% (enzyme activity, inhibitor; 1 µM).
With `Oc1cccc(-c2nc(N3CCOCC3)c3oc4ncccc4c3n2)c1` the remaining signal was 99.1% (cell-free assay; 0.5 µM).
The remaining binding of `O=C(O)c1cc(-c2ccc(C3CCNCC3)cc2)c2ccc(-c3ccc(C(F)(F)F)cc3)cc2c1` is reported as 95% (cell-free assay, competition with immobilised ligand; 1 µM).
The inhibition of `CNc1cccc2cc(C(=O)Nc3ccc(C(=O)O)cc3)c(=O)[nH]c12` is reported as 3.3% (enzyme activity, inhibitor; 10 µM).
The remaining binding of `CNC(=O)Nc1ccc2c(c1)CC[C@@]21OC(=O)N(CC(=O)N(Cc2ccc(F)cc2)[C@@H](C)C(F)(F)F)C1=O` is reported as 80% (cell-free assay, competition with immobilised ligand; 1 µM).
`O=C(Nc1cc(-c2ccc(Cl)cc2)[nH]n1)C1CCCCC1` gave an activity vs control of 75% (enzyme activity, inhibitor; 10 µM).
`O=C(Nc1cnn(-c2csc(C(=O)NC3COC3)c2)c1)Nc1ccccc1Cl` has a remaining activity of 88.2% (enzyme activity, inhibitor; 5 µM).
For `CC(C)(C)c1nc2c(s1)c1nc(N)ncc1c1ccc(NS(=O)(=O)c3c(F)cccc3F)c(F)c12`, the remaining activity was 114% (enzyme activity, inhibitor, radiometric; 1 µM).
The remaining binding of `CSc1cccnc1N1CCN(Cc2nc3ccccc3[nH]2)CC1` is reported as 98% (cell-free assay, competition with immobilised ligand; 1 µM).
With `Cc1ccc(NC(=O)c2ccc(C)c(C(F)(F)F)c2)cc1C#Cc1nn(C2CCC(O)CC2)c2ncnc(N)c12` (stereo not drawn) the remaining signal was 127% (cell-free assay; 10 µM).
`Cc1cnc(NC2CCOCC2)nc1-n1cnc(C(=O)NC(CN)c2cc(F)cc(Cl)c2)c1` (stereo not drawn) has a remaining activity of 92% (enzyme activity, inhibitor, radiometric; 1 µM).
For `O=C(N[C@H]1CCCCC/C=C\C2C[C@@]2(C(=O)O)NC(=O)[C@@H]2C[C@@H](Oc3ccncc3)CN2C1=O)OC1CCCC1` (stereo partly drawn), the remaining binding was 85% (binding, competition with immobilised ligand; 1 µM).
`CNC(=O)c1cc(Oc2ccc(NC(=O)Nc3ccc(Cl)c(C(F)(F)F)c3)cc2)ccn1` gave a remaining signal of 103% (cell-free assay; 0.5 µM).
With `C[C@H](c1cccc(C#N)c1)n1cc(Cl)cc(C(N)=O)c1=N` the remaining binding was 100% (cell-free assay, competition with immobilised ligand; 1 µM).
`CN1CC(Oc2cnc(C#N)cc2-c2ccn3nc(NC(=O)C4CC4)cc3c2)C1` has an inhibition of -3% (enzyme activity, inhibitor; 1 µM).
With `O=S(=O)(NC1CCC(c2cc(F)ccc2F)(S(=O)(=O)c2ccc(Cl)cc2)CC1)C(F)(F)F` (stereo not drawn) the remaining binding was 99% (cell-free assay, competition with immobilised ligand; 1 µM).
For `Cc1ccc(C(=O)Nc2ccc(CN3CCN(C)CC3)c(C(F)(F)F)c2)cc1C#Cc1cnc2cccnn12`, the remaining activity was 95% (enzyme activity, inhibitor; 23.5 nM).
